Measurements published in ChEMBL document CHEMBL3352265, “Potentially bioactive organotin(IV) compounds: synthesis, characterization, in vitro bioactivities and interaction with SS-DNA” (Eur J Med Chem, 2014).
The source made the active and inactive calls. No cut-off for these calls is given here.

What was measured:
Escherichia coli [1] = assay: Antibacterial activity against Escherichia coli ATCC 15224 at 40 mg/mL after 24 hrs by disc diffusion method; format: functional
Method in brief: (§1)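 Disc diffusion. Strains grown in nutrient broth at 37 °C for 24 h. 1% culture (about 10^6 CFU/mL) mixed into nutrient agar at 45 °C and poured. 4 mm paper discs received compound at 40 mg/mL stock in DMSO; final concentrations tested were […]. DMSO served as negative control, roxithromycin and cefixime as positive controls. Triplicate plates incubated at 37 °C for 24 h. Complete-inhibition zone diameter (mm) recorded as the mean of 3.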

Staphylococcus aureus [2] = assay: Antibacterial activity against Staphylococcus aureus ATCC 6538 at 40 mg/mL after 24 hrs by disc diffusion method; format: functional; method in brief: as §1
Klebsiella aerogenes [3] = assay: Antibacterial activity against Enterobacter aerogenes ATCC 13048 at 40 mg/mL after 24 hrs by disc diffusion method; format: functional; method in brief: as §1
Salmonella typhimurium [4] = assay: Antibacterial activity against Salmonella typhimurium ATCC 14028 at 40 mg/mL after 24 hrs by disc diffusion method; format: functional; details: Salmonella enterica subsp. enterica serovar Typhimurium; method in brief: as §1
[5] = test system: Bordetella bronchiseptica; assay: Antibacterial activity against Bordetella bronchiseptica ATCC 4617 at 40 mg/mL after 24 hrs by disc diffusion method; format: functional; method in brief: as §1
Bacillus spizizenii [6] = assay: Antibacterial activity against Bacillus subtilis ATCC 6633 at 40 mg/mL after 24 hrs by disc diffusion method; format: functional; method in brief: as §1
Escherichia coli [7] = assay: Antibacterial activity against Escherichia coli ATCC 15224 after 18 hrs by microdilution method; format: functional
Method in brief: (§2)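 Broth microdilution. Twofold dilutions in culture broth at […]. Each well inoculated with bacterial suspension (10^8 CFU/mL, about 10^5 CFU/well). Sterility control and growth control (broth plus DMSO) included. Incubated at 36 °C for 18 h, in triplicate. MIC taken as the lowest concentration inhibiting growth, given in micrograms per mL.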

Staphylococcus aureus [8] = assay: Antibacterial activity against Staphylococcus aureus ATCC 6538 after 18 hrs by microdilution method; format: functional; method in brief: as §2
Klebsiella aerogenes [9] = assay: Antibacterial activity against Enterobacter aerogenes ATCC 13048 after 18 hrs by microdilution method; format: functional, organism-based; method in brief: as §2
[10] = test system: Bordetella bronchiseptica; assay: Antibacterial activity against Bordetella bronchiseptica ATCC 4617 after 18 hrs by microdilution method; format: functional; method in brief: as §2
Bacillus spizizenii [11] = assay: Antibacterial activity against Bacillus subtilis ATCC 6633 after 18 hrs by microdilution method; format: functional; method in brief: as §2
Aspergillus niger [12] = assay: Antifungal activity against Aspergillus niger FCBP 0198 at 40 mg/mL after 7 days by disc diffusion method; format: functional
Method in brief: (§3)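 Disc diffusion on SDA. Fungi cultured at 28 °C for 24 h. 4 mm discs received compound at 40 mg/mL stock in DMSO. DMSO served as negative control, terbinafine as positive control. Plates incubated at 28 °C for 7 days. Growth diameter (mm) measured and inhibition calculated against the negative control. MIC taken as the lowest concentration with no growth.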

Aspergillus fumigatus [13] = assay: Antifungal activity against Aspergillus fumigatus FCBP 66 at 40 mg/mL after 7 days by disc diffusion method; format: functional; method in brief: as §3
Aspergillus flavus [14] = assay: Antifungal activity against Aspergillus flavus FCBP 0064 at 40 mg/mL after 7 days by disc diffusion method; format: functional; method in brief: as §3
Mucor [15] = assay: Antifungal activity against Mucor FCBP 0400 at 40 mg/mL after 7 days by disc diffusion method; format: functional; method in brief: as §3
Aspergillus niger [16] = assay: Antifungal activity against Aspergillus niger FCBP 0198 after 7 days by disc diffusion method; format: functional, organism-based; method in brief: as §3
Artemia salina = assay: Cytotoxicity in brine shrimp assessed as mortality after 24 hrs; format: functional
[17] = test system: Agrobacterium tumefaciens; assay: Antitumor activity against Agrobacterium tumefaciens -induced tumor at 1000 ug/ml after 21 days by potato disc bioassay technique; format: functional
Method in brief: (§4)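 Potato disc assay with 48 h culture of A. tumefaciens At-10. Inoculum contained compound at […]. Red-skinned potatoes sterilized in 0.1% HgCl2; 8 mm × 4 mm discs placed ten per 1.5% agar plate, […] each. Incubated at 28 °C in the dark for 21 days, in triplicate. Discs stained with Lugol's and tumors counted. Percent inhibition calculated against the negative control.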

[18] = test system: Agrobacterium tumefaciens; assay: Antitumor activity against Agrobacterium tumefaciens -induced tumor at 100 ug/ml after 21 days by potato disc bioassay technique; format: functional; method in brief: as §4
[19] = test system: Agrobacterium tumefaciens; assay: Antitumor activity against Agrobacterium tumefaciens -induced tumor at 10 ug/ml after 21 days by potato disc bioassay technique; format: functional; method in brief: as §4
Escherichia coli [20] = assay: Induction of Escherichia coli pBR322 DNA damage assessed as open circular form at 1000 ug/ml after 60 mins by gel electrophoresis
Escherichia coli [21] = assay: Induction of Escherichia coli pBR322 DNA damage assessed as open circular form at 100 ug/ml after 60 mins by gel electrophoresis
Escherichia coli [22] = assay: Induction of Escherichia coli pBR322 DNA damage assessed as open circular form at 10 ug/ml after 60 mins by gel electrophoresis
Escherichia coli [23] = assay: Induction of Escherichia coli pBR322 DNA damage assessed as open circular form at 1 ug/ml after 60 mins by gel electrophoresis
Salmonella typhimurium [24] = assay: Antibacterial activity against Salmonella typhimurium ATCC 14028 after 18 hrs by microdilution method; format: functional; details: Salmonella enterica subsp. enterica serovar Typhimurium; method in brief: as §2
Aspergillus fumigatus [25] = assay: Antifungal activity against Aspergillus fumigatus FCBP 66 after 7 days by disc diffusion method; format: functional, organism-based; method in brief: as §3
Aspergillus flavus [26] = assay: Antifungal activity against Aspergillus flavus FCBP 0064 after 7 days by disc diffusion method; format: functional, organism-based; method in brief: as §3
Mucor [27] = assay: Antifungal activity against Mucor FCBP 0400 at 40 mg/mL by disc diffusion method; format: functional, organism-based; method in brief: as §3

Row | Substance | inhibition zone (IZ) (Escherichia coli [1]) [mm] | inhibition zone (IZ) (Staphylococcus aureus [2]) [mm] | inhibition zone (IZ) (Klebsiella aerogenes [3]) [mm] | inhibition zone (IZ) (Salmonella typhimurium [4]) [mm] | inhibition zone (IZ) [5] [mm] | inhibition zone (IZ) (Bacillus spizizenii [6]) [mm] | MIC (Escherichia coli [7]) [µg/mL] | MIC (Klebsiella aerogenes [9]) [µg/mL] | MIC [10] [µg/mL] | MIC (Bacillus spizizenii [11]) [µg/mL] | inhibition zone (IZ) (Aspergillus niger [12]) [mm] | inhibition zone (IZ) (Aspergillus fumigatus [13]) [mm] | inhibition zone (IZ) (Aspergillus flavus [14]) [mm] | inhibition zone (IZ) (Mucor [15]) [mm] | MIC (Aspergillus niger [16]) [µg/mL] | LD50 (Artemia salina) [µg/mL] | Activity [17] [%] | Activity [18] [%] | Activity [19] [%] | Activity (Escherichia coli [20]) | other results
1 | Dibenzylstannanediyl bis[4-(2-methoxyphenylamino)-4-oxobutanoate] | 16 | 20 | 14 | 0 | 19 | 11 | 50 | 150 | 50 | 200 | 11 | 0 | 0 | 0 | 200 | 1.1 | 87.1 | 52 | 19.3 | Active | MIC (Staphylococcus aureus [8]): 100 µg/mL; Activity (Escherichia coli [21]): Active; Activity (Escherichia coli [22]): Active; Activity (Escherichia coli [23]): Active
2 | Dibutylstannanediyl bis(4-(2-methoxyphenylamino)-4-oxobutanoate) | 17 | 14 | 27 | 17 | 20 | 22 | 50 | 25 | 50 | 50 | 14 | 12 | 0 | 0 | 150 | 0.611 | 88.3 | 65.5 | 50.2 | inactive | MIC (Staphylococcus aureus [8]): 100 µg/mL; MIC (Salmonella typhimurium [24]): 50 µg/mL; MIC (Aspergillus fumigatus [25]): 200 µg/mL; Activity (Escherichia coli [21]): inactive; Activity (Escherichia coli [22]): inactive; Activity (Escherichia coli [23]): inactive
3 | Dimethylstannanediyl bis(4-(2-methoxyphenylamino)-4-oxobutanoate) | 16 | 17 | 21 | 16 | 19 | 18 | 50 | 100 | 50 | 100 | 15 | 0 | 0 | 0 | 200 | 2.89 | 91.4 | 62.9 | 43.2 | Active | MIC (Staphylococcus aureus [8]): 100 µg/mL; MIC (Salmonella typhimurium [24]): 150 µg/mL; Activity (Escherichia coli [21]): Active; Activity (Escherichia coli [22]): Active; Activity (Escherichia coli [23]): Active
4 | Dioctylstannanediyl bis(4-(2-methoxyphenylamino)-4-oxobutanoate) | 10 | 0 | 0 | 12 | 11 | 9 | 200 | – | – | 200 | 0 | 0 | 0 | 0 | – | 0.499 | 65.5 | 44.9 | 31.2 | – | MIC (Salmonella typhimurium [24]): 150 µg/mL
5 | Diphenylstannanediyl bis(4-(2-methoxyphenylamino)-4-oxobutanoate | 14 | 16 | 15 | 0 | 11 | 17 | 25 | 150 | 200 | 100 | 30 | 32 | 26 | 22 | 1.56 | 0.403 | 85.3 | 62.2 | 43.9 | Active | MIC (Staphylococcus aureus [8]): 100 µg/mL; MIC (Aspergillus fumigatus [25]): 6.25 µg/mL; MIC (Aspergillus flavus [26]): 6.25 µg/mL; MIC (Mucor [27]): 6.25 µg/mL; Activity (Escherichia coli [21]): Active; Activity (Escherichia coli [22]): Active; Activity (Escherichia coli [23]): Active
6 | N-[(2-methoxyphenyl)]-4-oxo-4-[(triphenylstannyl)oxy]butanamide | 0 | 0 | 11 | 0 | 32 | 0 | – | 25 | 12.5 | – | 40 | 28 | 26 | 23 | 3.12 | 0.793 | 77.5 | 54.9 | 32.2 | Active | MIC (Aspergillus fumigatus [25]): 6.25 µg/mL; MIC (Aspergillus flavus [26]): 6.25 µg/mL; MIC (Mucor [27]): 6.25 µg/mL; Activity (Escherichia coli [21]): Active; Activity (Escherichia coli [22]): Active; Activity (Escherichia coli [23]): Active
